hIAP block: human IAP inhibition. purified IAP, CDP-Star luminescence, 30 min. inhibition, % at 10 µM. hit rate 0.12% among 330,000;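 active = inhibition reaching a set limit with compound at 10 µM in the primary screen, cut at about 35% in these data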;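 also: plate controls were DMSO wells with enzyme for no effect and no-enzyme buffer wells for full effect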
Target sequence (P09923 whole entry, looked up): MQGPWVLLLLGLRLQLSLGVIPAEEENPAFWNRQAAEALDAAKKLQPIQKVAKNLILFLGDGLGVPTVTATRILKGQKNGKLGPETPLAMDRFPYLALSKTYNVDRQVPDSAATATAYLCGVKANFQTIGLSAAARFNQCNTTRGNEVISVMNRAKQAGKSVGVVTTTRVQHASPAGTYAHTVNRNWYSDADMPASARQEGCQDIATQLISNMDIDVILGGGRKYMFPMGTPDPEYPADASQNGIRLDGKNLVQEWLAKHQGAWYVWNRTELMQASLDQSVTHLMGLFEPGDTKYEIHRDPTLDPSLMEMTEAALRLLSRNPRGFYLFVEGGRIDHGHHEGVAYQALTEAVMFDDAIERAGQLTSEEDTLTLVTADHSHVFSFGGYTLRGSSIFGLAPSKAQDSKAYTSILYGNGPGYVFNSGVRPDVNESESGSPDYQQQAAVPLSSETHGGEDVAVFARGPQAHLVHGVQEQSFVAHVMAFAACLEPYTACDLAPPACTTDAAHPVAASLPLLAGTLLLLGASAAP
mIAP act: increases mouse intestinal alkaline phosphatase activity. muIAP, CDP-Star luminescence, 30 min; hits give high values; 1 = vehicle-only enzyme signal, 0 = enzyme-free wells. activation factor at 10 µM. hit rate 0.24% among 330,000. AID 2805;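 active = activation factor of at least 2 at 20 µM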
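also added = chemiluminescent substrate CDP-Star | test system = mouse IAP enzyme | signal = chemiluminescence readout | compound = DMSO-dissolved test compounds | incubation = 30 min at room temperature | benchmarks = DMSO wells, no-enzyme wells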
bIAP activator: intestinal alkaline phosphatase (bovine) activation; purified bovine IAP, CDP-star luminescence, 30 min; hits give high values; fold of DMSO-control signal, blank-subtracted; activation factor at 20 µM; hit rate 0.17% among 200,000;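 active = activation factor of 2 or more at 20 µM, a signal rise over negative controls twice the positive control's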
mIAP inh: blocks mouse intestinal alkaline phosphatase. purified mouse IAP, CDP-Star luminescence, 30 min. hit rate 0.2% among 330,000. inhibition, % at 10 µM;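 active = inhibition of at least 40% at 10 µM in the primary screen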;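 also: plate controls were DMSO with enzyme for no effect and no enzyme wells for full effect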
hIAP act: increases human intestinal alkaline phosphatase activity; purified human IAP, CDP-Star luminescence, 30 min; hits give high values; 1 = vehicle-only enzyme, 0 = enzyme-free background; AID 2524; P09923; hit rate 0.16% among 330,000; activation factor at 10 µM;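 active = activation factor of the enzyme at least 2-fold when tested at 20 µM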
bIAP inhibitor: intestinal alkaline phosphatase (bovine) inhibition | purified bovine IAP, CDP-star luminescence, 30 min | inhibition, % at 20 µM | 190,000 tested, under 10 active;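 active = over 50% inhibition of intestinal alkaline phosphatase at 20 µM in the single-dose screen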
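test system = bovine IAP enzyme | medium = DEA buffer 100 mM, pH 9.8, with MgCl2 1.0 mM, ZnCl2 0.02 mM | detection = luminescence | dosing = single compound dose of 20 µM, 2% DMSO final | incubation = 30 min reaction at room temperature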
hIAP act confirm: human IAP activation confirmation. purified IAP, CDP-Star luminescence, 30 min; hits give low values. shares compounds with hIAP act. activation (%Activity, negative = activation), % at 8.3 µM. hit rate 10% among 880;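 active = at least twofold enzyme activation in any of six single-dose repeats, which the averaged readout prints as negative percent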
* hit, by the source's call. Only some compounds are listed: those with a hit (about 0.77% of all), similar ones and a draw of the others.

How did CCCCCC(=O)Cc1cc(O)cc2c1C(=O)Oc1cc(O)c(C(=O)O)c(CCCCC)c1O2 do in these assays?
hIAP block: 40*; mIAP act: 0.79; mIAP inh: 21; hIAP act: 0.6; hIAP act confirm: -40

How did CC(C)Nc1nc(NC(C)C)nc(Oc2ccc(OCc3ccccc3)nn2)n1 do in these assays?
hIAP block: 37*; mIAP act: 1; bIAP activator: 1; mIAP inh: -3; hIAP act: 0.63; bIAP inhibitor: 3; hIAP act confirm: -39

How did CN(C(=O)CSc1nnc(CN2CCCC2)n1Cc1ccccc1)c1ccccc1 do in these assays?
hIAP block: 6; mIAP act: 1; mIAP inh: -2; hIAP act: 0.94

Results for O=C(CSc1nnc(-c2ccccc2O)n1Cc1ccccc1)NNC(=O)c1ccccc1O ?
hIAP block: -146; mIAP act: 0.8; bIAP activator: 1; mIAP inh: 20; hIAP act: 2.5*; bIAP inhibitor: -4; hIAP act confirm: -41

How did Cc1cc(C)cc(NC(=O)CCc2ccc(C)o2)c1 do in these assays?
hIAP block: 0; mIAP act: 0.65; mIAP inh: 35; hIAP act: 1

What do the screens show for `COc1ccc(C(=O)Nc2cccc3c2C(=O)NC3=O)cc1S(=O)(=O)N1CCOCC1`?
hIAP block: 36*; mIAP act: 0.93; bIAP activator: 1.1; mIAP inh: 7; hIAP act: 0.64; bIAP inhibitor: -7; hIAP act confirm: -85*

Results for COc1cc(CN2CCC(n3nccc3NC(=O)CCCc3ccccc3)CC2)ccc1F ?
hIAP block: -101; mIAP act: 1.7; mIAP inh: -72; hIAP act: 2*; hIAP act confirm: 41

What do the screens show for `Cc1ccc2cc(C(c3nnnn3Cc3ccccc3)N3CCc4ccccc43)c(=O)[nH]c2c1` (centres undefined)?
hIAP block: -5; mIAP act: 0.92; bIAP activator: 0.9; mIAP inh: 8; hIAP act: 1.1; bIAP inhibitor: 6

Results for COc1ccc(OC)c(NC(=O)c2ccccc2N(Cc2ccccc2)S(C)(=O)=O)c1 ?
hIAP block: -17; mIAP act: 1; bIAP activator: 1; mIAP inh: -4; hIAP act: 1.2; bIAP inhibitor: 0

Results for O=C(Nc1ccncc1)c1ccccc1-c1ccccc1 ?
hIAP block: 2; mIAP act: 0.93; bIAP activator: 1; mIAP inh: 7; hIAP act: 0.98; bIAP inhibitor: -1

Results for CCN(CC(=O)NCc1ccc(Cl)cc1)C(=O)C(C)Sc1ccccc1 (centres undefined) ?
hIAP block: -1; mIAP act: 1.1; mIAP inh: -10; hIAP act: 1

What do the screens show for `CC(=O)N[C@@H](C)C(=O)N1CCN(S(=O)(=O)c2ccc(Cl)cc2)CC1`?
hIAP block: -177; mIAP act: 0.95; bIAP activator: 1; mIAP inh: 5; hIAP act: 2.8*; bIAP inhibitor: -4; hIAP act confirm: -38

Results for O=C(NNC(=O)c1cc(Br)ccc1O)c1csc(N2CCOCC2)n1 ?
hIAP block: -143; mIAP act: 0.77; mIAP inh: 23; hIAP act: 2.4*; hIAP act confirm: 7

How did O=C(N/N=C\c1ccc(O)c([N+](=O)[O-])c1)C1COc2ccccc2O1 (centres undefined) do in these assays?
hIAP block: -10; mIAP act: 0.96; mIAP inh: 4; hIAP act: 1.1

What do the screens show for `Cc1cc(C)cc(NC(=S)NC2CC3CCCC(C2)N3CC(C)C)c1` (centres undefined)?
hIAP block: -11; mIAP act: 1.4; bIAP activator: 0.9; mIAP inh: -38; hIAP act: 1.1; bIAP inhibitor: 15

Results for Cc1ccc(NC(=O)CCC(=O)NNC(=S)Nc2ccc(F)cc2F)cc1C ?
hIAP block: -123; mIAP act: 1; mIAP inh: 0; hIAP act: 2.2*; hIAP act confirm: 7

What do the screens show for `COc1ccc(S(=O)(=O)N2CCC3(CC2)OCCN3S(=O)(=O)c2ccccc2)cc1OC`?
hIAP block: -6; mIAP act: 1.1; mIAP inh: -8; hIAP act: 1.1
